Experimental data taken from paper PMC6560633 (Journal of the American Chemical Society, 2018).
Where two headings read alike, the source gives them in different places.

Experiments:
[1] = Stability of Ba^2+ complexes in the presence of hydroxyapatite, GFAAS; assay type: physicochemical; conditions: HAP suspension, pH 7.6 buffer, after 20 h; 1.1 equiv L, 1.0 equiv Ba^2+
[2] = Kinetic inertness: La^3+ transmetalation challenge of Ba–L complexes, UV-vis; assay type: physicochemical; conditions: 1000 equiv of La^3+, RT, pH 7.3
[3] = Stability constants of Ca^2+ complexes by pH-potentiometry; assay type: binding; conditions: I = 0.1 M KCl; for log KʹCa (conditional stability constant): pH 7.4, 25 °C; for pCa: −log [M^2+]free, [M^2+] = 10^−6 M, [L] = 10^−5 M, pH 7.4; for pCa / log KCaL / log KCaHL: 25 °C; for log KCaHL: protonation constant of the Ca^2+ complex
[4] = Stability constants of Sr^2+ complexes by pH-potentiometry; assay type: binding; conditions: I = 0.1 M KCl; for log KʹSr (conditional stability constant): pH 7.4, 25 °C; for pSr: −log [M^2+]free, [M^2+] = 10^−6 M, [L] = 10^−5 M, pH 7.4
[5] = cited from earlier work; for log KSrHL: protonation constant of the Sr^2+ complex
[6] = I = 0.1 M KCl, cited from earlier work
[7] = Stability constants of Ba^2+ complexes by pH-potentiometry; assay type: binding; conditions: for selectivity for Ba^2+ over Ca^2+ (ratio of pM values) / selectivity for Ba^2+ over Sr^2+ (ratio of pM values) / pBa / major species present in solution of Ba^2+ and ligand: pH 7.4; for log KʹBa (conditional stability constant): pH 7.4, 25 °C; for log KʹBa (conditional stability constant) / pBa / log KBaL / major species present in solution of Ba^2+ and ligand / log KBaH2L / log KBaHL: I = 0.1 M KCl; for pBa: −log [M^2+]free, [M^2+] = 10^−6 M, [L] = 10^−5 M; for pBa / log KBaL / major species present in solution of Ba^2+ and ligand / log KBaH2L / log KBaHL: 25 °C; for major species present in solution of Ba^2+ and ligand: [Ba^2+]tot = [L]tot = 1.0 mM; for log KBaH2L / log KBaHL: protonation constant of the Ba^2+ complex
[8] = Dissolution of BaSO4 suspension by ligand, GFAAS
Summary of the method: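 BaSO4 was formed in pH 8 NaHCO3 from Ba(NO3)2 (4.53 mM) and excess Na2SO4 (13.48 mM), then ligand (5 mM) was added at RT. Dissolved barium was measured by GFAAS after 10, 20 and 30 min. A second series used pH 11 […] buffer and was sampled at 5 and 30 min. Results are reported as percent of BaSO4 dissolved.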

[9] = cited from earlier work; for log KCaHL: protonation constant of the Ca^2+ complex
[10] = cited from earlier work
[11] = Dissolution of crude barite ore in columns, ligand efficiency by GFAAS; conditions: barite 3 g, soak 1 h
[12] = Ligand protonation constants by pH-potentiometric titration; assay type: physicochemical; conditions: for log Ka1 / log Ka2 / log Ka3 / log Ka4: 25 °C, I = 0.1 M KCl; for existence of fully deprotonated ligand in solution: speciation
Summary of the method: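 Protonation constants came from pH-potentiometric titration at 25 °C in 0.1 M KCl. The fraction of each protonated or deprotonated ligand species in solution was calculated from the fitted constants using species distribution diagrams. Overall ligand basicity was taken as the sum of the log Ka values.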

[13] = pH 8 NaHCO3, RT, ligand 5 mM, 30 min
[14] = protonation constant of the Sr^2+ complex, 25 °C
[15] = I = 0.1 M KNO3, bracketed value

Structure (SMILES) | log KʹCa (conditional stability constant) [3] | pCa [3] | log KʹSr (conditional stability constant) [4] | pSr ([4]; 25 °C) | selectivity for Ba^2+ over Ca^2+ (ratio of pM values) [7] | selectivity for Ba^2+ over Sr^2+ (ratio of pM values) [7] | log KʹBa (conditional stability constant) [7] | pBa [7] | BaSO4 dissolved [8, 13] | log KCaL [3] | log KSrL ([4]; 25 °C) | log KSrHL [4, 14] | overall basicity (sum of log Ka values) [12] | log Ka1 [12] | log Ka2 [12] | log Ka3 [12] | log Ka4 [12] | log KBaL [7] | major species present in solution of Ba^2+ and ligand [7] | log KBaH2L [7] | further results
O=C([O-])c1cccc(CN2CCOCCOCCN(Cc3cccc(C(=O)[O-])n3)CCOCCOCC2)n1.[Ba+2] [Ba–macropa] | – | – | – | – | – | – | – | – | – | – | – | – | – | – | – | – | – | – | – | – | Ba^2+ retained in the liquid phase (intact complex) [1]: 82%; half-life (t½) of substitution of Ba^2+ with La^3+ [2]: 5.45 ± 0.20 min
O=C(O)CN1CCN(CC(=O)O)CCN(CC(=O)O)CCN(CC(=O)O)CC1 [DOTA, reference compound] | 10.34 | 11.29 | 8.35 | 9.30 | < 1 fold | < 1 fold | 5.72 | 6.76 | 40% | – | – | – | – | – | – | – | – | – | – | – | log KSrHL ([5]; I = 0.1 M KCl): 4.52; log Ka1 [6]: 11.14; log Ka2 [6]: 9.69; log Ka3 [6]: 4.85; log Ka4 [6]: 3.95; BaSO4 dissolved ([8]; pH 11 NaCO3 buffer, 30 min): 75%; log KCaHL ([9]; I = 0.1 M KCl): 3.60; log KBaL ([10]; I = 0.1 M KCl): 11.75
O=C(O)CN(CCN(CC(=O)O)CC(=O)O)CCN(CC(=O)O)CC(=O)O [DTPA, reference compound] | 7.63 | 8.59 | 5.53 | 6.61 | < 1 fold | < 1 fold | 4.63 | 6.15 | 40% | – | – | – | – | – | – | – | – | – | – | – | log KSrL [5]: 9.68; log KSrHL [5]: 5.4; log Ka1 [6]: 10.34; log Ka2 [6]: 8.59; log Ka3 [6]: 4.25; log Ka4 [6]: 2.71; log Ka5 [6]: 2.18; BaSO4 dissolved ([8]; pH 11 NaCO3 buffer, 5 min): nearly all; log KCaL ([9]; I = 0.1 M KCl): 11.77; log KCaHL [9]: 6.10; ligand efficiency (percent of ligand saturated with Ba^2+) ([11]; pH 8, ~48 mM ligand): 2%; ligand efficiency (percent of ligand saturated with Ba^2+) ([11]; pH 11, ~48 mM ligand): 17%; log KBaL [10]: 8.78; log KBaHL ([10]; protonation constant of the Ba^2+ complex): 5.34
O=C(O)c1cccc(CN2CCOCCOCCN(Cc3cccc(C(=O)O)n3)CCOCCOCC2)n1 [macropa] | 5.42 | 6.54 | 9.07 | 10.02 | 1.79 fold | 1.17 fold | 10.74 | 11.69 | complete dissolution | 5.79(1) | 9.442(4) | 3.35(8) | 19.99 | 7.41 | 6.899 | 3.23(1) | 2.45(5) | 11.11(4) | ML species | 2.49(7) | log KSrL [5, 15]: 9.57; log Ka1 ([6]; parenthetic value): 7.41; log Ka2 ([6]; parenthetic value): 6.85; log Ka3 ([6]; parenthetic value): 3.32; log Ka4 ([6]; parenthetic value): 2.36; log Ka5 ([6]; parenthetic value): (1.69); log Ka1 ([12]; listed as macropa^2−): 7.41(1); log Ka2 ([12]; listed as macropa^2−): 6.899(3); fraction of ligand fully deprotonated (L^2–) ([12]; pH 7.4): 43%; Ba^2+ bound by ligand ([7]; pH 4.0): 90%; Ba^2+ complexed by ligand ([7]; pH 5.1): 99%; log KBaHL [7]: 3.76(2); BaSO4 dissolved ([8]; pH 8 NaHCO3, RT, ligand 5 mM, 10 min): 78%; BaSO4 dissolved ([8]; pH 11 NaCO3 buffer, 5 min): > 95%; log KCaL [9, 15]: 5.25; ligand efficiency (percent of ligand saturated with Ba^2+) ([11]; pH 8, ~48 mM ligand): 40%; ligand efficiency (percent of ligand saturated with Ba^2+) ([11]; pH 11, ~48 mM ligand): 40%
O=C(O)c1cccc(CN2CCOCCOCCN(Cc3ccc4cccc(O)c4n3)CCOCCOCC2)n1 [macropaquin] | 3.94 | 6.04 | 7.54 | 8.50 | – | – | 10.05 | 11.01 | 95% | 5.90(4) | 9.19(5) | 8.92(2) | 27.69 | 10.33 | 7.15 | 6.97 | 3.24(4) | 10.87(2) | MHL species | 3.28(2) | log KCaHL [3]: 8.59(2); log Ka1 ([12]; listed as macropaquin^2−): 10.33(4); log Ka2 ([12]; listed as macropaquin^2−): 7.15(3); log Ka3 ([12]; listed as macropaquin^2−): 6.97(2); fraction of ligand as monoprotonated species HL^– ([12]; pH 7.4): 56%; existence of fully deprotonated ligand in solution [12]: do not exist in solution below pH 8; log KBaHL [7]: 9.76(2)
O=S(=O)(O)c1ccc(O)c2nc(CN3CCOCCOCCN(Cc4ccc5c(S(=O)(=O)O)ccc(O)c5n4)CCOCCOCC3)ccc12 [macroquin–SO3] | 3.19 | 6.01 | 5.64 | 6.70 | – | – | 8.76 | 9.72 | – | 6.04(8) | 8.62(2) | 8.34(4) | 32.14 | 9.34 | 9.43 | 6.75 | 6.62 | 10.44(6) | MH2L species | 7.80(2) | log KCaHL [3]: 8.60(4); log KSrH2L [4, 14]: 6.920(3); log Ka1 ([12]; listed as macroquin–SO3^4−): 9.34(4); log Ka2 ([12]; listed as macroquin–SO3^4−): 9.43(1); log Ka3 ([12]; listed as macroquin–SO3^4−): 6.75(4); log Ka4 ([12]; listed as macroquin–SO3^4−): 6.62(4); fraction of ligand as H2L^2– ([12]; pH 7.4): 78%; existence of fully deprotonated ligand in solution [12]: do not exist in solution below pH 8; log KBaHL [7]: 9.24(7)
